Measurements from ChEMBL document CHEMBL1133502, “Thio- and oxoflavopiridols, cyclin-dependent kinase 1-selective inhibitors: synthesis and biological effects” (J Med Chem, 2000).

Key:
[1] = Inhibition of PKA kinase; design: species or system Bos taurus
Summary of the method: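 Bovine heart PKA (2 units) with 500 ng GST-TK fusion substrate and 25 μM [32P]ATP, in 50 mM Tris pH 7.5, 10 mM MgCl2. Incubated 1 h at 30 °C. Read-out by TCA precipitation.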

Protein kinase C (PKC) = assay: Inhibition of rat brain PKC kinase
Summary of the method: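 Commercial PKC assay system run at 20 μM ATP. Read-out by spotting onto p81 phosphocellulose.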

[2] = target: Epidermal growth factor receptor (Homo sapiens, UniProt P00533); assay: Inhibition of Epidermal growth factor receptor
[3] = Inhibition of Mitogen-activated protein kinase; design: species or system Xenopus laevis
[4] = target: Cyclin-dependent kinase 2/cyclin E (Homo sapiens, UniProt P24941); assay: Inhibition of Cyclin-dependent kinase 2-cyclin E; type: protein-complex assay
[5] = target: Cyclin-dependent kinase 4/cyclin D1 (Homo sapiens, UniProt P11802); assay: Inhibition of Cyclin-dependent kinase 4-cyclin D1; type: protein-complex assay
[6] = target: Cyclin-dependent kinase 1/cyclin B1 (Homo sapiens, UniProt P06493); type: protein-complex assay
MIA PaCa-2 = assay: cells; details: Homo sapiens
HCT-116 = assay: cells; details: Homo sapiens
[7] = Inhibition of Cyclin-dependent kinase 1-cyclin A; design: species or system Homo sapiens
[8] = target: Cyclin-dependent kinase 2/cyclin A (Homo sapiens, UniProt P24941); assay: Inhibition of Cyclin-dependent kinase 2-cyclin A; type: protein-complex assay
A2780 = assay: cells; details: Homo sapiens
PC-3 = assay: cells; details: Homo sapiens

Epidermal growth factor receptor, sequence (P00533 whole entry): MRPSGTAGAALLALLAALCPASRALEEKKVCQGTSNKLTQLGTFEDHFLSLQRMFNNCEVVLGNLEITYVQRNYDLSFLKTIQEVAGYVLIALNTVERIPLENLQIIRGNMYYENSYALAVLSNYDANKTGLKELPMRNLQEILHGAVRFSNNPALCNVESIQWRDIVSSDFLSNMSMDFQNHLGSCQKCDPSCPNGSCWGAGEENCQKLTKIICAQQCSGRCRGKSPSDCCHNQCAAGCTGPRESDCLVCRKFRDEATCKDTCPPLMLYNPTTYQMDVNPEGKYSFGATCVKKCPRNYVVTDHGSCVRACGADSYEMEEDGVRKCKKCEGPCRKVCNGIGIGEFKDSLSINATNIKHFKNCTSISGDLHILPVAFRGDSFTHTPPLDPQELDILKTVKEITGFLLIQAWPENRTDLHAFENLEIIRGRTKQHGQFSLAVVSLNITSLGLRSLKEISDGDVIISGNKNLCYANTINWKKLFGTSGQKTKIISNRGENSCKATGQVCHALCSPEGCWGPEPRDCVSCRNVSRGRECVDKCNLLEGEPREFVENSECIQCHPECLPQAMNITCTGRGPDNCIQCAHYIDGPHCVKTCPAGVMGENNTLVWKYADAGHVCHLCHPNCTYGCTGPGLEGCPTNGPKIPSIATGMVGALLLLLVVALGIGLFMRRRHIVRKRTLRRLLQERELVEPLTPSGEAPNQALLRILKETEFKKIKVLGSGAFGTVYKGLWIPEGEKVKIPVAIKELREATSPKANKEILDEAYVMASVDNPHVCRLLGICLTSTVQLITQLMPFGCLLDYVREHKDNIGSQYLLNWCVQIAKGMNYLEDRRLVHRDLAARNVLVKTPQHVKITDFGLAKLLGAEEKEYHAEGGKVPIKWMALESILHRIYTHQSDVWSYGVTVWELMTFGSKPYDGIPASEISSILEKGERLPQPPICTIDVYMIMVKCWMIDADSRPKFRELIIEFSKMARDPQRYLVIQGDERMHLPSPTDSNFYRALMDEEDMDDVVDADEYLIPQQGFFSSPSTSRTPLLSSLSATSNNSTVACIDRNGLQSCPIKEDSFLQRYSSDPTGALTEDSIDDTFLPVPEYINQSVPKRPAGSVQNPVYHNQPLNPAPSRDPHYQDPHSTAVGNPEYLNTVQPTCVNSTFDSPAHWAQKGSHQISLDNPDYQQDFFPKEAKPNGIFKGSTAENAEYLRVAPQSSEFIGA
Cyclin-dependent kinase 4/cyclin D1, sequence (P11802 whole entry): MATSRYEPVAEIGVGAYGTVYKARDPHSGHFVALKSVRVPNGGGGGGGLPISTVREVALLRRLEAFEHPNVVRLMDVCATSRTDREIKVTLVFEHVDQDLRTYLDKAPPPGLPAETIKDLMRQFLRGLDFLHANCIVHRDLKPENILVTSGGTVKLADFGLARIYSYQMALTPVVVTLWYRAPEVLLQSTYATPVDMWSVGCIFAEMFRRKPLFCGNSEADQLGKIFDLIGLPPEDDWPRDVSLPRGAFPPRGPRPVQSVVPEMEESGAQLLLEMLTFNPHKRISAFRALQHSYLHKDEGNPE
Cyclin-dependent kinase 4/cyclin D1, sequence (P24385 whole entry, further chain): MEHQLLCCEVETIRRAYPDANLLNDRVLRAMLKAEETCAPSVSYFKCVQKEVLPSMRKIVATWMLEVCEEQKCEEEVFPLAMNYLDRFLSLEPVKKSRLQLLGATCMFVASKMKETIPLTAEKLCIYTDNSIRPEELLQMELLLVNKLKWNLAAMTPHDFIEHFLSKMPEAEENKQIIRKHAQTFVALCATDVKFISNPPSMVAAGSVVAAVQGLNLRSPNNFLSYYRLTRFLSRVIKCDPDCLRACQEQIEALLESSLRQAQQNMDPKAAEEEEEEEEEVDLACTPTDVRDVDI
Cyclin-dependent kinase 1/cyclin B1, sequence (P06493 whole entry): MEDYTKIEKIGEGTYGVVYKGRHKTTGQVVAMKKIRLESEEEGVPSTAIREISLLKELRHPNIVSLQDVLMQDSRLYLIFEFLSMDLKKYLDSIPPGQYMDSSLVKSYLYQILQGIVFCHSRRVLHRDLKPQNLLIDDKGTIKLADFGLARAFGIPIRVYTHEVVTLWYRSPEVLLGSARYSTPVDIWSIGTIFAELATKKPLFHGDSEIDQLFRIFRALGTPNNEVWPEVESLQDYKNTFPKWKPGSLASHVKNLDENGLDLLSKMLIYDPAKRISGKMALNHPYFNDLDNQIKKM
Cyclin-dependent kinase 1/cyclin B1, sequence (P14635 whole entry, further chain): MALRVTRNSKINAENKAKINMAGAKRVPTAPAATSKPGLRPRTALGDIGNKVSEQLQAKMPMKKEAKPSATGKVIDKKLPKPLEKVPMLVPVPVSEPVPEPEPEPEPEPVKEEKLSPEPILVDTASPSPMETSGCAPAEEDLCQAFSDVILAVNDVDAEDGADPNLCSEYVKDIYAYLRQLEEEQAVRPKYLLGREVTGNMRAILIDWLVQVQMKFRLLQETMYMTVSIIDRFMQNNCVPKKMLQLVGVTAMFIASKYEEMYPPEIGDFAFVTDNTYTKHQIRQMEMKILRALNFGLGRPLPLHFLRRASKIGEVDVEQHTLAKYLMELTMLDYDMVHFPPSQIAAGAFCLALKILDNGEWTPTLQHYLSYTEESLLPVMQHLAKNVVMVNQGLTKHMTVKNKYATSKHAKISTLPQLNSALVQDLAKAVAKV

| Compound | IC50 [1] [µM] | IC50 (Protein kinase C (PKC)) [µM] | IC50 [3] [µM] | IC50 [4] [µM] | IC50 [5] [µM] | IC50 [6] [µM] | also measured |
| --- | --- | --- | --- | --- | --- | --- | --- |
| CN1CC[C@H](c2c(O)cc(O)c3c(=O)cc(Oc4ccccc4Cl)oc23)[C@H](O)C1 | > 50 | > 50 | > 25 |  |  |  | IC50 [2]: > 50 µM |
| CN1CCC(c2c(O)cc(O)c3c(=O)cc(Sc4ccccc4)oc23)C(O)C1 (racemic) |  |  |  | 6.59 | 4.1 | 0.44 |  |
| CN1CCC(c2c(O)cc(O)c3c(=O)cc(SC(C)(C)C)oc23)C(O)C1 (racemic) |  |  |  | 1.07 | 2.07 | 0.08 |  |
| CN1CCC(c2c(O)cc(O)c3c(O)c/c(=N\c4ccccc4)oc23)C(O)C1 (racemic) |  |  |  | > 25 | > 25 | 16.3 |  |
| CN1CCC(c2c(O)cc(O)c3c(=O)cc(N4CCCCC4)oc23)C(O)C1 (racemic) |  |  |  | 9.69 | 3.7 | 2.5 |  |
| Cc1cc(C)nc(Sc2cc(=O)c3c(O)cc(O)c(C4CCN(C)CC4O)c3o2)n1 (racemic) |  |  |  | 40.4 | 82.5 | 6.4 |  |
| CCSc1cc(=O)c2c(O)cc(O)c(C3CCN(C)CC3O)c2o1 (racemic) |  |  |  | 3.93 | 2.06 | 0.46 |  |
| CN1CC[C@H](c2c(O)cc(O)c3c(=O)cc(Sc4ccccc4Cl)oc23)[C@H](O)C1 (stereo in doubt; 16) | > 50 | 16.1 | > 25 | 2.1 | 16.2 | 0.11 | IC50 (MIA PaCa-2): 0.03 µM; IC50 (HCT-116): 0.21 µM; IC50 [2]: > 50 µM; IC50 [7]: 0.16 µM; IC50 [8]: 1.5 µM; IC50 (A2780): 0.87 µM; IC50 (PC-3): 0.02 µM |
| CN1CC[C@H](c2c(O)cc(O)c3c(=O)cc(Sc4ccccc4Cl)oc23)[C@H](O)C1 (stereo in doubt; 21) |  |  |  | 4.4 | > 25 | 6.1 |  |
| CN1CC[C@H](c2c(O)cc(O)c3c(=O)cc(-c4ccccc4Cl)oc23)[C@H](O)C1 [ALVOCIDIB] | > 50 | 14 | 19 |  |  |  | IC50 [7]: 0.05 µM |
| COC(=O)[C@@]1(Cc2ccc(O)c(CC=C(C)C)c2)OC(=O)C(O)=C1c1ccc(O)cc1 [BUTYROLACTONE I] | 260 | 160 | 94 |  | 1000 |  | IC50 [2]: 590 µM |
| Cn1cnc2c(NCc3ccccc3)nc(NCCO)nc21 [OLOMOUCINE] | 2000 | 1000 | 30 |  |  |  |  |
